# According to ChEMBL document CHEMBL1759881, “Synthesis and anti-inflammatory activity of ent-kaurene derivatives” (Eur J Med Chem, 2011):
# Active and inactive are the calls of the source. The rule behind the calls is not given here.
# Key:
# RAW264.7 [1] = experiment: Antiinflammatory activity in mouse RAW264.7 cells assessed as inhibition of LPS-induced nitric oxide release pretreated for 15 mins before LPS challenge measured after 24 hrs by Griess method; type: functional, cell-based
# Outline: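 RAW 264.7 cells pre-incubated 15 min with compound (1–25 range in the table; 1, 5, 10, 25, 50 for dose-response) or DMSO vehicle, then LPS 250 ng/ml for 24 h. Nitrite in supernatant measured by Griess reagent, absorbance at 548 nm against NaNO2 standard. IC50 is the concentration giving 50% inhibition of NO release. Means ± SD of three independent experiments in triplicate.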
# [2] = Cytotoxicity against LPS-stimulated mouse RAW264.7 cells assessed as cell viability at 1 to 25 uM pretreated for 15 mins before LPS challenge measured after 24 hrs by MTT assay; type: cell-based; conditions: LPS-stimulated RAW264.7 cells, read-out: Activity
# Outline: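 RAW 264.7 cells plated at 10⁵ cells/well, treated with compound at 1–25 in the presence of LPS 250 ng/ml for 24 h. MTT then added for 4 h at 37 °C, formazan extracted in DMSO, absorbance read at 540 nm. Viability expressed relative to untreated controls. Triplicate wells, at least three independent experiments.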
# RAW264.7 [3] = experiment: Cytotoxicity against LPS-stimulated mouse RAW264.7 cells assessed as cell viability at 1 to 50 uM pretreated for 15 mins before LPS challenge measured after 24 hrs by MTT assay; type: cell-based; conditions: raw264.7, 24 h
# Outline: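 RAW 264.7 cells pre-treated 15 min with compound (1, 5, 10, 25, 50), then LPS 250 ng/ml for 24 h. Viability by MTT: 4 h at 37 °C, formazan dissolved in DMSO, absorbance 540 nm, relative to untreated control. Triplicate; means ± S.D. of three experiments.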
# RAW264.7 [4] = experiment: Antiinflammatory activity in mouse RAW264.7 cells assessed as inhibition of LPS-induced NOS2 protein expression pretreated at 5 uM for 15 mins before LPS challenge measured after 24 hrs by Western blotting; type: functional, cell-based
# Outline: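 Macrophages pre-incubated 15 min with compound, then LPS 250 ng/ml for 24 h. NOS-2 protein detected by Western blot with β-actin as loading control. A representative of three experiments is shown.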
# RAW264.7 [5] = experiment: Antiinflammatory activity in mouse RAW264.7 cells assessed as inhibition of LPS-induced NOS2 mRNA expression pretreated at 5 uM for 15 mins before LPS challenge measured after 4 hrs by RT-PCR analysis; type: functional, cell-based
# Outline: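 Macrophages pre-incubated 15 min with compound, then LPS 250 ng/ml for 4 h. NOS-2 mRNA measured by real-time quantitative PCR, samples in duplicate, normalized to housekeeping gene 36B4 (acidic ribosomal phosphoprotein P0). Fold induction taken from average replicate values. Means ± S.D. of three independent experiments in triplicate; Student's unpaired t test vs LPS.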
# RAW264.7 [6] = experiment: Inhibition of NF-kappaB activation in LPS-stimulated mouse RAW264.7 cells assessed as IkappaBalpha degradation pretreated at 5 uM for 15 mins before LPS challenge measured after 24 hrs by Western blotting; type: cell-based
# RAW264.7 [7] = experiment: Antiinflammatory activity in mouse RAW264.7 cells assessed as inhibition of LPS-induced IL-1alpha production at 5 uM pretreated for 15 mins before LPS challenge measured after 24 hrs by ELISA; type: functional, cell-based
# Outline: (§1)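 RAW 264.7 macrophages pre-incubated 15 min with compound or left untreated, then LPS 250 ng/ml for 24 h. IL-6, IL-1, TNF and IFN measured in supernatant by ELISA. Means ± S.D. of three independent experiments run in triplicate.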
# RAW264.7 [8] = experiment: Antiinflammatory activity in mouse RAW264.7 cells assessed as inhibition of LPS-induced IL-6 production at 5 uM pretreated for 15 mins before LPS challenge measured after 24 hrs by ELISA; type: functional, cell-based; outline: as §1
# RAW264.7 [9] = experiment: Antiinflammatory activity in mouse RAW264.7 cells assessed as inhibition of LPS-induced IFN-gamma production at 5 uM pretreated for 15 mins before LPS challenge measured after 24 hrs by ELISA; type: functional, cell-based; outline: as §1
# RAW264.7 [10] = experiment: Antiinflammatory activity in mouse RAW264.7 cells assessed as inhibition of LPS-induced TNFalpha production at 5 uM pretreated for 15 mins before LPS challenge measured after 24 hrs by ELISA; type: functional, cell-based; outline: as §1
IC50 (RAW264.7 [1]),Structure (SMILES),"viability at 24 h, up to 25 µM [2]",further results
7 µM,C[C@@]12CCC[C@@](C)(C(=O)OC[Si](C)(C)C)[C@H]1CC[C@@]1(CC(=O)O)CCCC[C@H]12,95%,inhibition (RAW264.7 [1]): Dose-dependent effect; Activity (RAW264.7 [3]): Non-toxic; Activity (RAW264.7 [4]): Active; Activity (RAW264.7 [5]): Active; Activity (RAW264.7 [6]): Active; Activity (RAW264.7 [7]): Active; Activity (RAW264.7 [8]): Active; Activity (RAW264.7 [9]): Active; Activity (RAW264.7 [10]): Active
> 25 µM,C=C1C[C@@]23CC[C@@H]4[C@](C)(COS(=O)OC[C@]5(C)CCC[C@]6(C)[C@@H]5CC[C@]57CC(=C)[C@H](CC[C@H]56)C7)CCC[C@@]4(C)[C@@H]2CC[C@@H]1C3,99%,
> 25 µM,COC(=O)[C@]1(C)CCC[C@@]2(C)[C@@H]3CC[C@@H]4C[C@@]3(CC[C@@H]21)C[C@]4(C)OC,90%,
> 25 µM,COC(=O)[C@]1(C)CCC[C@@]2(C)[C@@H]3CC[C@@H]4C[C@@]3(CC[C@@H]21)CC4=O,98%,
> 25 µM,COC(=O)[C@]1(C)CCC[C@@]2(C)[C@@H]3CC[C@@H]4C[C@@]3(CC[C@@H]21)C[C@]4(C)Cl,82%,
10 µM,C=C1C[C@@]23CC[C@@H]4[C@](C)(CO)CCC[C@@]4(C)[C@@H]2CC[C@@H]1C3,80%,
> 25 µM,"C=C1C[C@@]23CC[C@H]4[C@@](C)(CCC[C@@]4(C)C(=O)O)[C@@H]2CCC1C3 (single isomer, unassigned) [KAURENOIC ACID]",70%,
> 25 µM,C=C1[C@@H]2CC[C@H]3[C@]4(C)CCC[C@@](C)(C(=O)O)[C@H]4CC[C@]3(C2)[C@H]1OC(C)=O,58%,
> 25 µM,C=C1[C@@H]2CC[C@H]3[C@]4(C)CCC[C@@](C)(C(=O)OC)[C@H]4CC[C@]3(C2)[C@H]1OC(=O)CCCCCCCCCCC,95%,
12 µM,C[C@@]12CCC[C@@](C)(C(=O)OCc3ccccc3)[C@H]1CC[C@]13CC(=O)[C@H](CC[C@H]12)C3,95%,
> 25 µM,COC(=O)[C@]1(C)CCC[C@@]2(C)[C@@H]3CC[C@@H]4C[C@@]3(CC[C@@H]21)C[C@]41COS(=O)O1 (stereo not given in full),60%,
10 µM,C=C1C[C@@]23CC[C@@H]4[C@](C)(COC(C)=O)CCC[C@@]4(C)C2=CC[C@@H]1C3,90%,
> 25 µM,C=C1[C@@H]2CC=C3[C@@](CC[C@@H]4[C@](C)(C(=O)OC)CCC[C@@]34C)(C2)[C@H]1O,67%,
12 µM,C=C1C[C@@]23CC[C@@H]4[C@](C)(COC(C)=O)CCC[C@@]4(C)[C@@H]2CC[C@@H]1C3,99%,
7 µM,C[C@@]12CCC[C@@](C)(C(=O)OCc3ccccc3)[C@H]1CC[C@@]1(CC(=O)O)CCCC[C@H]12,95%,inhibition (RAW264.7 [1]): Dose-dependent effect; Activity (RAW264.7 [3]): Non-toxic; Activity (RAW264.7 [4]): Active; Activity (RAW264.7 [5]): Active; Activity (RAW264.7 [6]): Active; Activity (RAW264.7 [7]): Active; Activity (RAW264.7 [8]): Active; Activity (RAW264.7 [9]): Active; Activity (RAW264.7 [10]): Active
> 25 µM,COC(=O)[C@]1(C)CCC[C@@]2(C)C3=CC[C@@H]4C[C@@]3(CC[C@H]12)C[C@H]4C,95%,
